Reference: ChEMBL document CHEMBL3351863, “Optimization of 2-phenyl-pyrimidine-4-carboxamides towards potent, orally bioavailable and selective P2Y(12) antagonists for inhibition of platelet aggregation” (Bioorg Med Chem Lett, 2014)

Tests used:
[1] = biological target: P2Y purinoceptor 12 (Homo sapiens, UniProt Q9H244); test: Displacement of [3H]-2-methyl-thio-adenosine 5'-diphosphate from human recombinant P2Y12 expressed in CHO cell membranes by scintillation counting method
Outline: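 CHO cells expressing recombinant P2Y₁₂ receptors, incubated with tritium-labeled 2-methyl-thio-adenosine 5'-diphosphate plus test compound; IC₅₀ from displacement curves, each point in triplicate; reference compound run with every compound set, and set re-analyzed if its IC₅₀ fell outside pre-set 95% confidence interval.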

[2] = test system: Platelet; test: Inhibition of ADP-induced platelet aggregation in human platelet rich plasma by in-vitro light transmission aggregometry assay; type: functional
Outline: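 Human platelet-rich plasma incubated with compound, aggregation induced by 3 µM ADP and read by light transmission aggregometry; IC₅₀ derived from concentration–response curve.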

[3] = Potency shift, ratio of IC50 for inhibition of ADP-induced platelet aggregation in human platelet rich plasma to IC50 for displacement of [3H]-2-methyl-thio-adenosine 5'-diphosphate from human recombinant P2Y12 expressed in CHO cell membranes
[4] = Lipophilicity, logD of the compound; type: physicochemical; conditions: octanol/water
[5] = Clearance in Wistar rat at 1 mg/kg, iv; type: ADME, organism-based; design: dose 1 mg/kg, route intravenous; conditions: in vivo
Outline: (§1)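 Rats dosed by iv infusion at 1 mg/kg (n = 2) or orally at 10 mg/kg (n = 3); plasma levels measured, limit of quantification ca. 1 ng/mL.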

[6] = Volume of distribution at steady state in Wistar rat at 1 mg/kg, iv or 10 mg/kg, po; type: ADME, organism-based; conditions: in vivo, read-out: Vdss; outline: as §1
[7] = Half life in Wistar rat at 1 mg/kg, iv or 10 mg/kg, po; type: ADME, organism-based; conditions: in vivo; outline: as §1
[8] = AUC in Wistar rat at 10 mg/kg, po; type: ADME, organism-based, Plasma; design: dose 10 mg/kg, route oral; conditions: Wistar, plasma; outline: as §1
[9] = Cmax in Wistar rat at 10 mg/kg, po; type: ADME, organism-based; design: dose 10 mg/kg, route oral; conditions: Wistar, in vivo; outline: as §1
[10] = Oral bioavailability in Wistar rat at 10 mg/kg; type: ADME, organism-based; conditions: Wistar, in vivo; outline: as §1
[11] = test system: Platelet; test: Inhibition of ADP-induced platelet aggregation in human platelet rich plasma assessed as remaining activity at 500 nM by in-vitro light transmission aggregometry assay; type: functional
Outline: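 Light transmission aggregometry in human platelet-rich plasma; compound incubated, aggregation triggered with 3 µM ADP; remaining activity (RA) recorded at a single compound level (1000, 500 or 100 nM).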

[12] = Solubility in neutral pH; type: physicochemical
[13] = Solubility in basic pH; type: physicochemical
[14] = biological target: T1, Cytochrome P450 3A4 (Homo sapiens, UniProt P08684); test: Inhibition of CYP3A4 in human liver microsomes assessed as reduction in midazolam 1'-hydroxylation; type: ADME
[15] = biological target: T1, Cytochrome P450 3A4; test: Inhibition of CYP3A4 in human liver microsomes assessed as reduction in testosterone 6beta-hydroxylation; type: ADME
[16] = biological target: Cytochrome P450 2D6 (Homo sapiens, UniProt P10635); test: Inhibition of CYP2D6 in human liver microsomes assessed as reduction in dextromethorphan-O demethylation; type: ADME
[17] = biological target: Cytochrome P450 2C9 (Homo sapiens, UniProt P11712); test: Inhibition of CYP2C9 in human liver microsomes assessed as reduction in diclofenac 4'-hydroxylation; type: ADME
[18] = test system: Liver microsome; test: Metabolic stability assay in human liver microsomes assessed as parent drug disappearance at 1 uM after 20 mins by HPLC and mass spectrometry method; type: ADME
[19] = test system: Liver microsome; test: Metabolic stability assay in rat liver microsomes assessed as parent drug disappearance at 1 uM after 20 mins by HPLC and mass spectrometry method; type: ADME
[20] = biological target: Voltage-gated inwardly rectifying potassium channel KCNH2 (Homo sapiens, UniProt Q12809); test: Inhibition of human ERG expressed in HEK cells by patch-clamp assay; type: cell-based; conditions: hek293
Voltage-gated inwardly rectifying potassium channel KCNH2, sequence (Q12809 whole entry): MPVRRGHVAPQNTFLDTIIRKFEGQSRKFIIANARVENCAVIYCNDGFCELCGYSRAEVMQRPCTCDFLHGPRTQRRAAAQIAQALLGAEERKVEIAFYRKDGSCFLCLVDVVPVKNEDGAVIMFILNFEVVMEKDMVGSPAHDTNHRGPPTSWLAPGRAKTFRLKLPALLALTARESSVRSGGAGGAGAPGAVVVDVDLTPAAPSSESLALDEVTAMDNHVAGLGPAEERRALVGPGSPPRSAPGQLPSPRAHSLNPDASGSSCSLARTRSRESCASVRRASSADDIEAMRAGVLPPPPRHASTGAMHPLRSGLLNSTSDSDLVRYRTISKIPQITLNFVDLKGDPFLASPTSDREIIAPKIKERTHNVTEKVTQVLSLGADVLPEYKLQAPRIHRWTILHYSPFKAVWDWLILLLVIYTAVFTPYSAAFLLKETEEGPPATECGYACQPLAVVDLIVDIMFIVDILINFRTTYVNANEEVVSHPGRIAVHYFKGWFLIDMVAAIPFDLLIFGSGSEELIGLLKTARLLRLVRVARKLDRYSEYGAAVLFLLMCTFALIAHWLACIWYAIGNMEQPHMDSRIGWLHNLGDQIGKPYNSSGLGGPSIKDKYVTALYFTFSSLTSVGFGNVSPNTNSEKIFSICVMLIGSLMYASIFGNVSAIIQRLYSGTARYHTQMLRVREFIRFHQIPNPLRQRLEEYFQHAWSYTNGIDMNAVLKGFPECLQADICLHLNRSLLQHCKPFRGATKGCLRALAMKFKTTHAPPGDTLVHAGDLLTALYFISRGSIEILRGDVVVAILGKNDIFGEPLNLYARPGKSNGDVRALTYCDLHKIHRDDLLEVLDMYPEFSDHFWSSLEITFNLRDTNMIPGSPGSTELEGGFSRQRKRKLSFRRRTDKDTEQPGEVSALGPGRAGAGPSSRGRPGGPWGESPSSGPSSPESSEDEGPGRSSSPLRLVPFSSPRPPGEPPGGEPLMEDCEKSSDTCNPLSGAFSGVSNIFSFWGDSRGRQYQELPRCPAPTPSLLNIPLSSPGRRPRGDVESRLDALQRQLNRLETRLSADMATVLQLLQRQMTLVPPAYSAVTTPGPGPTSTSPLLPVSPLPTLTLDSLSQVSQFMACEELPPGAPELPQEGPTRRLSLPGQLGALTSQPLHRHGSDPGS

P2Y purinoceptor 12, sequence (Q9H244 whole entry): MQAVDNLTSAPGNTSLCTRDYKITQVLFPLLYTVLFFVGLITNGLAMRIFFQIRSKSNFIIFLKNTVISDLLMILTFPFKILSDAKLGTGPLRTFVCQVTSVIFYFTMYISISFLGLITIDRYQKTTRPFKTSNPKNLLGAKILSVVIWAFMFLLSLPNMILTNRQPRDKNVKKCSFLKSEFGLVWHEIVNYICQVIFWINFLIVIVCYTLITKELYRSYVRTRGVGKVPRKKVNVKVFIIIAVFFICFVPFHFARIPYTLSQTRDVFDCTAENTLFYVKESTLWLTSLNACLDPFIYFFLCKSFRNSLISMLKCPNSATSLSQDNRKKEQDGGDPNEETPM
T1 sequence (P08684 whole entry): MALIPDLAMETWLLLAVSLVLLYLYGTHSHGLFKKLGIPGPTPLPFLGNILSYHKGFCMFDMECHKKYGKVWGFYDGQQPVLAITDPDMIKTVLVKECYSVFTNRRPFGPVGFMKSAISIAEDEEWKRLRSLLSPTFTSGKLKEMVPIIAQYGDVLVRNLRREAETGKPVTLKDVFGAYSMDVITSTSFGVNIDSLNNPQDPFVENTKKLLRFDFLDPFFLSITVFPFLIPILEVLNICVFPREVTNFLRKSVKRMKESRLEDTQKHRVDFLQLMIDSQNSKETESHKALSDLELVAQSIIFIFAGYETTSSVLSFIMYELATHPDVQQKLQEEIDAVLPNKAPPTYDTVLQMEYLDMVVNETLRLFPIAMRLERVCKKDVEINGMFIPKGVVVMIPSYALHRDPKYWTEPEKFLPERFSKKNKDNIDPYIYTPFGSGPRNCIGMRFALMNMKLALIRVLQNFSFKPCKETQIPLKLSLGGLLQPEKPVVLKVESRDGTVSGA
Cytochrome P450 2C9, sequence (P11712 whole entry): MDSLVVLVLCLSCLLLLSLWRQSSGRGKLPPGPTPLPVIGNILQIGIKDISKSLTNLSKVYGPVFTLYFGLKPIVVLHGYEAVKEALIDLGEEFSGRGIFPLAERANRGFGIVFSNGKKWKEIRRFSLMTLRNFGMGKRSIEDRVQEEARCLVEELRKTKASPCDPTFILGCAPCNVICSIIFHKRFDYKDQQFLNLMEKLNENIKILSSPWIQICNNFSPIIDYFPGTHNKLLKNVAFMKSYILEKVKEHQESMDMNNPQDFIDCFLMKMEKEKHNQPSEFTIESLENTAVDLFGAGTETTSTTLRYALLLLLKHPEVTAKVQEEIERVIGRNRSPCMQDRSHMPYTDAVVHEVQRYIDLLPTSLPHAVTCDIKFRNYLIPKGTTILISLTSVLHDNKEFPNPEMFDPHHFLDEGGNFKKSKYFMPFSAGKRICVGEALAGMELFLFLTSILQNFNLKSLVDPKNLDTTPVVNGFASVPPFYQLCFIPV
Cytochrome P450 2D6, sequence (P10635 whole entry): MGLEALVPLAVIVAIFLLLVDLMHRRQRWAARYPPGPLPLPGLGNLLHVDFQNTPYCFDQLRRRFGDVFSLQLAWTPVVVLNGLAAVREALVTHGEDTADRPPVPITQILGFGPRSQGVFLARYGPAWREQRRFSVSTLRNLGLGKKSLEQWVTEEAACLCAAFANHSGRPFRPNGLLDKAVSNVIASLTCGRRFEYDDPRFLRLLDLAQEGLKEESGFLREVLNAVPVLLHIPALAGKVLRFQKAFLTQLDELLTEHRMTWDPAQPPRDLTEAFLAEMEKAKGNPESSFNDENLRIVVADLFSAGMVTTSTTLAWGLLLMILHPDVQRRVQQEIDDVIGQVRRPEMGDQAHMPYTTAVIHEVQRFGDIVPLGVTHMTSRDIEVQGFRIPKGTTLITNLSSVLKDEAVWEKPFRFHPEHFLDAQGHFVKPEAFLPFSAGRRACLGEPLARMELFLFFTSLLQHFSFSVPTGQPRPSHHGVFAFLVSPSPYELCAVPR

| IC50 [1] [nM] | logD [4] | clearance [5] [mL/min/kg] | Vd [6] [L/kg] | half-life [7] [h] | AUC [8] [µM·h] | Cmax [9] [µM] | bioavailability [10] [%] | SMILES | Ratio IC50 [3] | also measured |
| --- | --- | --- | --- | --- | --- | --- | --- | --- | --- | --- |
| 4.8 | 1.9 | 17 | 0.4 | 2 | 6 | 7.62 | 33 | CCCCOC(=O)N1CCN(C(=O)[C@H](CCC(=O)O)NC(=O)c2cc([C@H]3C[C@@H]3COC)nc(-c3ccccc3)n2)CC1 | 6.4 | IC50 ([2]; platelet): 31 nM |
| 43 | 0.8 | 14 | 0.3 | 0.55 | 2.31 | 2.82 | 11 | CCOC(=O)N1CCN(C(=O)[C@H](CCC(=O)O)NC(=O)c2cc([C@@H]3C[C@H]3COC)nc(-c3ccccc3)n2)CC1 | 14 | Activity [11]: 30%; IC50 ([2]; Homo sapiens, Platelet, Plasma): 589 nM; solubility [12]: soluble; solubility [13]: soluble; inhibition (INH) [14]: Not Active; inhibition (INH) [15]: Not Active; inhibition (INH) [16]: Not Active; inhibition (INH) [17]: Not Active; Stability [18]: Stable; Stability [19]: Stable; inhibition (INH) [20]: Not Active |
